Experimental data pooled from the literature.
Target: Mitogen-activated protein kinase kinase kinase kinase 4 (MAP4K4, Homo sapiens, UniProt O95819)

Cn1cc(-c2cc(F)cc(N3CCn4c(cc5c4CCCC5)C3=O)c2CO)cc(Nc2ccc(N3CCN(C4COC4)CC3)cn2)c1=O
inhibition (enzyme activity, inhibitor; 0.1 µM): 23%

Cn1cncc1[C@](O)(COc1ccc(C#N)cc1-c1ccc(OC(F)(F)F)cc1)c1ccc(C#N)cc1
remaining binding (cell-free assay, competition with immobilised ligand; 1 µM): 100%

Cn1cc(-c2cccc(N3CCc4c(sc5c4CC(C)(C)C5)C3=O)c2CO)cc(Nc2ccncn2)c1=O
inhibition (enzyme activity, inhibitor; 1 µM): 4%

Cc1nn(C)cc1-c1nc2c(N3CCN(Cc4ccc(Cl)cc4)CC3)c(Cl)cnc2[nH]1
remaining binding (binding, competition with immobilised ligand; 1 µM): 88%

N#CC1(c2ccccn2)CCN(Cc2cc(C(=O)O)c(=O)n3ccccc23)CC1
remaining binding (cell-free assay, competition with immobilised ligand; 1 µM): 87%

O=c1[nH]c2ccccc2n1C1CCN(Cc2ccc(-c3[nH]c4cc5ncnc5cc4nc3-c3ccccc3)cc2)CC1
remaining signal (cell-free assay; 0.5 µM): 99.5%

COc1ncccc1-c1cnn2ccc(N3CCN(C(=O)OC(C)C)CC3)nc12
remaining binding (binding, competition with immobilised ligand; 1 µM): 83%

Nc1ncc(-c2nc(N3CCOCC3)nc(N3CCOCC3)n2)c(C(F)F)n1
remaining binding (binding, competition with immobilised ligand; 10 µM): 100%

CC(C)(C)c1cc(C=C(C#N)C#N)cc(Br)c1O
remaining activity (enzyme activity, inhibitor; 0.5 µM): 96.2%
